{"data": "Measured values from different studies", "matrix": "Caco-2", "note": "Each line is one published result; the experiments were not run side by side."}
{"SMILES": "C[C@H]1O[C@@H](O[C@H]2[C@@H](O)C[C@H](O[C@H]3[C@@H](O)C[C@H](O[C@H]4CC[C@@]5(C)[C@H](CC[C@@H]6[C@@H]5C[C@@H](O)[C@]5(C)[C@@H](C7=CC(=O)OC7)CC[C@]65O)C4)O[C@@H]3C)O[C@@H]2C)C[C@H](O)[C@@H]1O", "measurement": "Papp B→A", "result": "14 ×10⁻⁶ cm/s"}
{"SMILES": "CNC(=C[N+](=O)[O-])NCCSCc1ccc(CN(C)C)o1", "measurement": "Papp B→A", "result": "2 ×10⁻⁶ cm/s"}
{"SMILES": "CC1=C2C(=O)O[C@@H](c3ccoc3)[C@]2(C)CCC1", "concentration": "1 mg/mL", "time": "4 h", "pH": "pH 7.4", "measurement": "Papp", "result": "> 10 ×10⁻⁶ cm/s"}
{"SMILES": "CCC(C)n1ncn(-c2ccc(N3CCN(c4ccc(OCC5COC(Cn6cncn6)(c6ccc(Cl)cc6Cl)O5)cc4)CC3)cc2)c1=O (stereo not shown)", "concentration": "1 µM", "pH": "pH 7.4", "measurement": "Papp", "result": "1.5 to 2.5 ×10⁻⁶ cm/s"}
{"SMILES": "CC(C)NCC(O)COc1cccc2ccccc12 (stereo not shown)", "concentration": "10 µM", "time": "2 h", "pH": "pH 7.4", "measurement": "Papp B→A", "result": "9.99 ×10⁻⁶ cm/s"}
{"SMILES": "CC(C)c1cccc2c(-c3ccccc3)cc(-c3ccc(-c4ccc(C(=O)O)cc4)[nH]3)nc12", "measurement": "Papp B→A", "result": "1.11 ×10⁻⁶ cm/s"}
{"SMILES": "CC(C)NCC(O)COc1cccc2ccccc12 (stereo not shown)", "measurement": "Papp", "result": "20 ×10⁻⁶ cm/s"}
{"SMILES": "Cc1ncsc1-c1ccc(CNC(=O)[C@@H]2C[C@@H](O)CN2C(=O)[C@@H](NC(=O)C2(F)CC2)C(C)(C)C)c(OCCOc2ccc(CN3CCN(c4cc(-c5ccccc5O)nnc4N)CC3)cc2)c1", "time": "2 h", "pH": "pH 7.2", "measurement": "Papp B→A", "result": "3.8 ×10⁻⁶ cm/s"}
{"SMILES": "O=c1c(O[C@@H]2O[C@H](CO)[C@@H](O)[C@H](O)[C@H]2O)c(-c2ccc(O)c(O)c2)oc2cc(O)cc(O)c12", "concentration": "1 mg/mL", "pH": "pH 7.4", "measurement": "Papp", "result": "2.05 ×10⁻⁶ cm/s"}
{"SMILES": "CO[C@@H](C[C@H]1C(C)=CC[C@@H]2[C@]3(C)C[C@H](O[C@@H]4O[C@@H](C)[C@H](OC(=O)c5cccc(O)c5)[C@@H](O[C@@H]5O[C@H](CO)[C@@H](O)[C@H](O)[C@H]5NC(C)=O)[C@H]4O)[C@@H](O)C(C)(C)[C@H]3CC[C@]21C)[C@H](N)C(=O)O.O=C(O)C(F)(F)F", "concentration": "5 µM", "time": "1 h", "measurement": "Papp B→A", "result": "0.05 ×10⁻⁶ cm/s"}
{"SMILES": "COCCc1ccc(OCC(O)CNC(C)C)cc1 (stereo not shown)", "measurement": "Papp", "result": "15 ×10⁻⁶ cm/s"}
{"SMILES": "CCn1c(=O)c2c(nc(S)n2C)n(C)c1=O", "concentration": "10 µM", "time": "2 h", "measurement": "Papp B→A", "result": "7 ×10⁻⁶ cm/s"}
{"SMILES": "CCCCN1C(=O)[C@@H]([C@@H](O)C2CCCCC2)NC(=O)C12CCN(Cc1ccc(Oc3ccc(C(=O)O)cc3)cc1)CC2.Cl", "measurement": "Papp", "result": "1.6 ×10⁻⁶ cm/s"}
{"SMILES": "Nc1cc(N2CCCCC2)nc(N)[n+]1[O-]", "concentration": "10 µM", "time": "2 h", "pH": "pH 7.4", "measurement": "Papp B→A", "result": "7.19 ×10⁻⁶ cm/s"}
{"SMILES": "O=c1c(O)c(-c2ccc(O)c(O)c2)oc2cc(O)cc(O)c12", "concentration": "1 mg/mL", "pH": "pH 7.4", "measurement": "Papp", "result": "1.7 ×10⁻⁶ cm/s"}
{"SMILES": "Cn1c(=O)c2c(nc(S)n2C)n(C)c1=O", "concentration": "10 µM", "time": "2 h", "measurement": "Papp B→A", "result": "3 ×10⁻⁶ cm/s"}
